PRMT1 FP inh: PRMT1 methyltransferase inhibitors, primary screen, biochemical, fluorescence polarization | Protein arginine N-methyltransferase 1 (Homo sapiens), Q99873 | recombinant PRMT1, activity-based probe fluorescence polarization | inhibition, % at 2.79 µM | 1.3% of 370,000 active | AID 652257, 2013;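 active = inhibition above about 21% made by adding two undisclosed values, limit read from the data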
MBD2 inh: inhibitors of MBD2 binding to methylated DNA, primary screen, biochemical, TR-FRET, DNA-binding domain, human | Methyl-CpG-binding domain protein 2 (Homo sapiens), Q9UBB5 | MBD2 binding to methylated oligonucleotide | inhibition, % at 4.4 µM | 0.31% of 370,000 active | AID 686964, 2013; in the data active = inhibition above about 13%
Target sequence (Q9UBB5 whole entry, looked up, the tested form may be a part): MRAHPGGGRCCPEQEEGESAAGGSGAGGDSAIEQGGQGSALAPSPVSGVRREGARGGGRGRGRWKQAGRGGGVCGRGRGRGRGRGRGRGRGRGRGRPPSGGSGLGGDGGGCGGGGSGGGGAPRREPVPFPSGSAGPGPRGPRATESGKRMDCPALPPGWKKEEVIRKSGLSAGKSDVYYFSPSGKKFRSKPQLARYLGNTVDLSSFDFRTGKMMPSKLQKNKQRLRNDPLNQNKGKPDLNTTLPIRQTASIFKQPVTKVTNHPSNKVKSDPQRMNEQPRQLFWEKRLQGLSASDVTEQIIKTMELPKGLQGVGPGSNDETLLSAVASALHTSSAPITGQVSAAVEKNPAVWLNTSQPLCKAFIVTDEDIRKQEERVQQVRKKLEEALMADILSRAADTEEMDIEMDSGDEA
LEDGF integ inh: blockers of LEDGF/p75-dependent integrase strand transfer – biochemical, TR-FRET, high throughput, primary screen | HIV-1 integrase (with human LEDGF/p75) | TR-FRET IN-LEDGF/p75 DNA integration, Eu/Cy5 | inhibition, % at 3.7 µM | 0.64% of 370,000 active;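 active = inhibition above the screen-wide mean plus 3 SD, cut at about 13% in these data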;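 note: signal is the Cy5 over europium emission ratio at 671 and 618 nm; 0% = plate median of compound wells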
RBBP9 inhibitor: human RBBP9 inhibitors, primary screen, biochemical, fluorescence polarization, FP-Rh probe, HTS. Serine hydrolase RBBP9 (Homo sapiens), O75884. recombinant RBBP9. inhibition, % at 7.94 µM. 0.2% of 220,000 active. AID 1515, 2009;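 active = inhibition above the campaign mean of all tested compounds plus 3 SD, cut at about 14% in these data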;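 note: plate controls were DMSO wells with RBBP9 for no effect and wells lacking RBBP9 protein for full effect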
Target sequence (O75884 whole entry, looked up): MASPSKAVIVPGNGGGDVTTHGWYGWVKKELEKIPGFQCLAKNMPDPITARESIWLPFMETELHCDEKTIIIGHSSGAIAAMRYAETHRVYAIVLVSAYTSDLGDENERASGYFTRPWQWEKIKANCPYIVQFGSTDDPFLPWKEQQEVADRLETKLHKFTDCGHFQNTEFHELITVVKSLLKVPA
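system = RBBP9 protein | input = RBBP9 at 2.5 µM in dispensed solution, before mixing | measured by = fluorescence polarization (mP), excitation 525 nm, emission 598 nm | incubation = enzyme-compound preincubation 30 min, then probe labeling 45 min, 25 °C | buffer or medium = Tris-NaCl-Pluronic buffer, pH 8.0 | compound = single dose 7.94 µM | also added = FP-Rh probe, 375 nM dispensing solution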
UHRF1 MBD2 ctr: UHRF1 methylated DNA binding inhibitors, primary screen, counter-screen for MBD2 inhibitor project, biochemical, TR-FRET, human UHRF1, single concentration | 0.75% of 370,000 active | E3 ubiquitin-protein ligase UHRF1 (Homo sapiens), Q96T88 | UHRF1 binding to methylated oligo | inhibition, % at 4.4 µM; in the data active = inhibition above about 21%;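 note: UHRF1 SRA domain binding a hemimethylated CpG hairpin DNA probe; 0% = median of test compound wells and 100% = reference inhibitor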
ABHD5 PLIN5 PPI: ABHD5-PLIN5 interaction inhibitors, primary screen, cell lysate, split luciferase complementation, luminescence; Split G. princeps luciferase complementation, 4 h; 0.78% of 360,000 active; inhibition, % at 4 µM; Perilipin-5 (Homo sapiens) + 1-acylglycerol-3-phosphate O-acyltransferase ABHD5 (Homo …;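 active = inhibition above the mean inhibition across every tested compound plus 3 SD, cut at about 22% in these data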;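 note: 0% = DMSO only wells and the 100% control is not disclosed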
Active calls of the source: *; . = no result shown. Compounds with a hit are over-represented: about 3.1% of the library has one in this group of screens.

SMILES | PRMT1 FP inh | MBD2 inh | LEDGF integ inh | RBBP9 inhibitor | UHRF1 MBD2 ctr | ABHD5 PLIN5 PPI
Cc1cc(NC(=O)c2ccccc2F)nc2c1c(=O)oc1ccccc12 | 2 | 1 | 1 | 5 | 22* | -8
CCc1ccc(S(=O)(=O)N2CCN(Cc3ccco3)CC2)cc1 | 2 | 5 | -6 | . | 1 | -3
O=C(CCc1ccccc1)N[C@H]1[C@@H](OC(=O)c2cccnc2)CCC[C@@]12C(=O)N(Cc1ccccc1)c1ccccc12 | 3 | 1 | -2 | . | 3 | .
CC(=O)c1cc(O)c2ccccc2c1O | 45* | -6 | 1 | -5 | -7 | -24
O=C1C2CC=C(Cl)CC2C(=O)N1CCc1c[nH]c2ccccc12 (configuration not stated) | 1 | 2 | -1 | -5 | -2 | -6
CN(C)c1ccc(-c2nn3c(-c4ccco4)nnc3s2)cc1 | -3 | -1 | 4 | . | -6 | .
O=C(O)CC(SCC(=O)Nc1ccc(Cl)c(S(=O)(=O)N2CCOCC2)c1)C(=O)O (configuration not stated) | 43* | -4 | 0 | -10 | -2 | -10
Cc1cccc(NC(=O)COc2ccc3oc4c(c3c2)CCCC4)n1 | 1 | 1 | 1 | -12 | 73* | 1
c1ccc(CN2CCN(c3nc(-c4ccccc4)nc4ccccc34)CC2)cc1 | 1 | 7 | -1 | -4 | 21* | -16
COc1cccc(CNC(=O)[C@H]2CCCN2C(=O)[C@H]2CCCN2C(=O)c2cccc(Cl)c2)c1 | 4 | 6 | 1 | . | 0 | .
O=C(CNC(=O)c1ccc(-c2ccccc2)cc1)OCc1ccc(Br)cc1 | -1 | 6 | 3 | 0 | 26* | -3
CC(=O)C1=C(C)N(Cc2ccc(F)cc2)C(=S)NC1c1ccccc1 (configuration not stated) | -3 | 0 | -2 | . | -1 | .
CC1CCCN(C(=O)Cn2nnc(-c3ccc([N+](=O)[O-])cc3)n2)C1 (configuration not stated) | 0 | 1 | -2 | . | 29* | 3
COc1ccc(N=c2ssnc2Cl)cc1 | . | . | . | -12 | . | 0
CCC[C@H]1[C@@H](OC(=O)NCc2ccc(C(F)(F)F)cc2)CC[C@@]23CCCN2C(=O)CCC[C@@H]13 | 6 | 5 | -2 | . | 0 | .
CC(=O)Nc1nonc1NC(C)=O | -3 | 2 | 0 | -1 | -1 | 1
Cc1ccc(CNC(=O)C2c3ccccc3C(=O)N3CCc4ccccc4C23)o1 (configuration not stated) | 2 | -5 | 0 | -1 | -4 | 22*
COc1cccc(/C=C2\SC(=S)N(CC(=O)N(C)C3CCS(=O)(=O)C3)C2=O)c1 (configuration not stated) | 6 | 9 | 2 | . | 23* | -2
CC(C)C1OC2(C)OC(=N)C1(C#N)C(C#N)(C#N)C2c1ccccc1 (configuration not stated) | 25* | -3 | 0 | 4 | 4 | 3
CCCc1nc2c(C)cc(Br)cn2c1Cc1cccc(Cl)c1 | 0 | 9 | 0 | . | 24* | .
COc1ccc2cc(C(=O)N/N=C/c3sc4ccccc4c3O)ccc2c1 | 25* | -7 | -1 | -32 | -18 | -2
COc1ccc(CCC[C@H](CCC(=O)N(c2ccccc2)c2ccccc2)CCc2ccccc2)cc1 | -2 | -3 | -3 | . | 1 | .
CCOC(=O)c1sc(Nc2ccccc2Cl)nc1C | 0 | 5 | 6 | -7 | 27* | 4
C/C(=N\OCc1ccc(C#N)cc1)c1ccccc1 | 2 | 0 | -4 | -5 | 71* | 6
COc1ccc(N2C(=O)CC(N3CCN(c4ccc(S(=O)(=O)N5CCCC5)cc4)CC3)C2=O)cc1 (configuration not stated) | 1 | 2 | 0 | 2 | 7 | 5
SMILES | PRMT1 FP inh | MBD2 inh | LEDGF integ inh | RBBP9 inhibitor | UHRF1 MBD2 ctr | ABHD5 PLIN5 PPI
Cc1cccc(NC(=O)OC2CC3CC2[C@H]2CCCCN2C3)c1 (some centres not stated) | 1 | -2 | 0 | . | 0 | .
COc1ccc(CN2CCC(CNC(=O)Nc3ccc(C)c(F)c3)CC2)cc1 | -2 | 3 | 0 | . | -3 | .
CC(C)C[C@@H](CN)NC(=O)c1nc[nH]c1C(=O)N[C@@H](Cc1c[nH]c2ccccc12)C(=O)CNC[C@H](C)NC(=O)c1nc[nH]c1C(=O)N[C@@H](C)C(=O)O | 6 | 12 | -1 | . | 24* | 1
Cc1ccc(NC(=O)/C=C\C(=O)NCC(=O)O)cc1 | 24* | -2 | 1 | -5 | -2 | 3
O=C(OCc1cn(Cc2ccc(F)c(F)c2)nn1)N1CCOCC1 | -5 | -2 | 1 | . | 4 | .
COc1ccc(-c2ccc3c(n2)CCCN3S(=O)(=O)c2ccc(OC)cc2)cc1 | -6 | 1 | 6 | . | 0 | .
COc1cccc(S(=O)(=O)N(C)C[C@H]2OCc3cnnn3CCCC(=O)N([C@@H](C)CO)C[C@H]2C)c1 | -1 | 10 | -1 | . | 22* | 6
CC(=O)Nc1ccccc1OCC(=O)NC(C)c1ccccc1 (configuration not stated) | -3 | 2 | -1 | -2 | 22* | -6
CN(C)c1ccc(/C=C/c2ccc3c4ccccc4ccc3[n+]2-c2ccccc2)cc1 | 3 | -3 | -6 | -50 | 12 | 37*
COC(=O)C1=C(C)N(Cc2cccc(C(F)(F)F)c2)C(=NCc2cc(OC)c(OC)c(OC)c2)NC1c1ccccc1 (configuration not stated) | -2 | -1 | 3 | . | 0 | .
CN(Cc1ccc(Cl)c(Cl)c1)C(=O)C1CSC2(C)CCC(=O)N12 (configuration not stated) | -3 | 0 | 2 | . | 28* | 2
CN1C(=O)C[C@@](C#N)(C(=O)NCC(F)(F)F)[C@H]1c1ccccc1 | 0 | -4 | -2 | . | 0 | .
O=c1c2ccccc2n(Cc2ccccc2)n1[C@@H](Cc1ccccc1)Cn1cc(C2CCCC2)nn1 | 1 | 0 | -4 | . | 0 | .
O=[N+]([O-])c1ccccc1/C=C/C1Nc2cccc3cccc(c23)N1 | 21* | 3 | 0 | . | -1 | .
C[C@@H](O[Si](c1ccccc1)(c1ccccc1)C(C)(C)C)[C@@H]1NC(=O)[C@@H]2C[C@]3(Br)c4ccccc4N(S(=O)(=O)c4ccccc4)[C@@H]3N2C1=O | -2 | 0 | 1 | . | -2 | .
CC(=O)N(Cc1ccccc1)c1nccs1 | -2 | 1 | 2 | . | -2 | .
CN(C)CCn1c(=O)n(Cc2ccco2)c(=O)c2c3c(sc21)CCCCC3 | -1 | 1 | 4 | 0 | -2 | 16
COc1cccc(CCc2nnc(N)s2)c1 | 23* | 5 | -8 | . | 5 | 3
